Experimental data as given in ChEMBL document CHEMBL4052823, “Extra Sugar on Vancomycin: New Analogues for Combating Multidrug-Resistant Staphylococcus aureus and Vancomycin-Resistant Enterococci” (J Med Chem, 2018).
≈ marks a conversion by molar mass, not a printed value.

Tests used:
[1] = Half life in CD1 mouse at 5 mg/kg, iv; format: ADME, organism-based; settings: in vivo
How it was run: (§1)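 Fasted male CD-1 mice (18−22 g), 5 mg/kg single dose into the tail vein, 6 per group. Blood sampled at 0.25, 0.75, 2, 4, 8 and 24 h and analysed by UPLC-MS/MS. T1/2, AUClast, AUCINF_obs, CL_obs, MRTINF_obs and VSS_obs were calculated for each animal from its time−concentration curve.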

[2] = AUClast in CD1 mouse at 5 mg/kg, iv; format: ADME, organism-based; design: dose 5 mg/kg, route intravenous, time 0 - last; settings: in vivo; how it was run: as §1
[3] = AUC (infinity) in CD1 mouse at 5 mg/kg, iv; format: ADME, organism-based; design: dose 5 mg/kg, route intravenous, time infinity; settings: in vivo; how it was run: as §1
[4] = Clearance in CD1 mouse at 5 mg/kg, iv; format: ADME, organism-based; settings: in vivo; how it was run: as §1
[5] = MRT (infinity) in CD1 mouse at 5 mg/kg, iv; format: ADME, organism-based; settings: in vivo; how it was run: as §1
[6] = Volume of distribution at steady state in CD1 mouse at 5 mg/kg, iv; format: ADME, organism-based; settings: in vivo, read-out: Vdss
How it was run: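 Fasted male CD-1 mice (18−22 g), 5 mg/kg single dose into the tail vein, 6 per group. T1/2, AUClast, AUCINF_obs, CL_obs, MRTINF_obs and VSS_obs were calculated for each animal from its time−concentration curve.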

Blood = test: Drug uptake in CD1 mouse blood at 5 mg/kg, iv; format: ADME, organism-based; settings: in vivo; how it was run: as §1
Staphylococcus aureus [7] = test: Antibacterial activity against vancomycin/methicillin-susceptible Staphylococcus aureus Newman […] after 24 hrs by broth microdilution method; format: functional
How it was run: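 Broth microdilution in cation-adjusted Mueller-Hinton II broth. […] Each well received ~10^5 CFU of exponential-phase bacteria and was incubated at 37 °C for 24 h. MIC was taken as the lowest concentration giving complete growth inhibition, interpreted per CLSI.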

Staphylococcus aureus [8] = test: Antibacterial activity against healthcare-associated methicillin-resistant/vancomycin-intermediate Staphylococcus aureus Mu50 after 24 hrs by broth microdilution method; format: functional; settings: Mu50, 24 h
How it was run: (§2)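 Broth microdilution in cation-adjusted Mueller-Hinton II broth. DMSO stocks were diluted in broth and twofold serially from 128 to 0.0625 μg/mL or lower. Each well was inoculated with ~10^5 CFU of exponential-phase bacteria and incubated at 37 °C for 24 h. MIC was the lowest concentration giving complete growth inhibition, read per CLSI. Growth controls contained broth plus DMSO.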

Enterococcus faecium [9] = test: Antibacterial activity against glycopeptide-resistant Enterococcus faecium Efm-HS-0649 vanA after 24 hrs by broth microdilution method; format: functional; settings: Efm-HS-0649, 24 h; how it was run: as §2
Enterococcus faecium [10] = test: Antibacterial activity against glycopeptide-resistant Enterococcus faecium Efm-HS-06188 vanA after 24 hrs by broth microdilution method; format: functional; settings: Efm-HS-06188, 24 h; how it was run: as §2
Enterococcus faecium [11] = test: Antibacterial activity against glycopeptide-resistant Enterococcus faecium Efm-HS-0847 vanM after 24 hrs by broth microdilution method; format: functional; settings: Efm-HS-0847, 24 h; how it was run: as §2
Enterococcus faecium [12] = test: Antibacterial activity against glycopeptide-resistant Enterococcus faecium Efm-HS-08257 vanM after 24 hrs by broth microdilution method; format: functional; settings: Efm-HS-08257, 24 h; how it was run: as §2
Enterococcus faecium [13] = test: Antibacterial activity against glycopeptide-resistant Enterococcus faecium Efm-HS-vb01 vanB after 24 hrs by broth microdilution method; format: functional; settings: Efm-HS-vb01, 24 h; how it was run: as §2
Staphylococcus aureus [14] = test: Potency index, ratio of telavancin MIC90 to test compound MIC90 for vancomycin/methicillin-susceptible Staphylococcus aureus Newman […]; format: functional

Row | SMILES | half-life [1] [h] | AUC(0-t) [2] [ng·h/mL] | AUC(0-inf) [3] [ng·h/mL] | clearance [4] [mL/min/kg] | MRT inf [5] [h] | Vd [6] [L/kg] | Drug uptake (Blood) [µg/mL] | MIC90 (Staphylococcus aureus [7]) [µg/mL] | MIC90 (Staphylococcus aureus [8]) [µg/mL] | MIC (Enterococcus faecium [9]) [µg/mL] | MIC (Enterococcus faecium [10]) [µg/mL] | MIC (Enterococcus faecium [11]) [µg/mL] | MIC (Enterococcus faecium [12]) [µg/mL] | MIC (Enterococcus faecium [13]) [µg/mL] | Ratio (Staphylococcus aureus [14])
1 | CN[C@H](CC(C)C)C(=O)N[C@H]1C(=O)N[C@@H](CC(N)=O)C(=O)N[C@H]2C(=O)N[C@H]3C(=O)N[C@H](C(=O)N[C@H](C(=O)O)c4cc(O)cc(O)c4-c4cc3ccc4O)[C@H](O)c3ccc(c(Cl)c3)Oc3cc2cc(c3O[C@@H]2O[C@H](CO)[C@@H](O)[C@H](O)[C@H]2O[C@H]2C[C@](C)(NCc3ccc(-c4ccc(C(F)(F)F)cc4)cc3)[C@H](O)[C@H](C)O2)Oc2ccc(cc2Cl)[C@H]1O | 6.04 | 64200 | 67500 | 1.24 | 6.83 | 0.509 | > 1 | – | – | – | – | – | – | – | –
2 | CN[C@H](CC(C)C)C(=O)N[C@H]1C(=O)N[C@@H](CC(N)=O)C(=O)N[C@H]2C(=O)N[C@H]3C(=O)N[C@H](C(=O)N[C@H](C(=O)O)c4cc(O)c(CNCP(=O)(O)O)c(O)c4-c4cc3ccc4O)[C@H](O)c3ccc(c(Cl)c3)Oc3cc2cc(c3O[C@@H]2O[C@H](CO)[C@@H](O)[C@H](O)[C@H]2O[C@H]2C[C@](C)(NCc3ccc(-c4ccc(Cl)cc4)cc3)[C@H](O)[C@H](C)O2)Oc2ccc(cc2Cl)[C@H]1O | – | – | – | – | – | – | – | 0.5 (≈ 0.282 µM) | 0.5 (≈ 0.282 µM) | 2 (≈ 1.13 µM) | 4 (≈ 2.26 µM) | 2 (≈ 1.13 µM) | 0.12 (≈ 0.0677 µM) | 0.25 (≈ 0.141 µM) | –
3 | CCCCCCCCCCN[C@@]1(C)C[C@H](O[C@H]2[C@H](Oc3c4cc5cc3Oc3ccc(cc3Cl)[C@@H](O)[C@@H](NC(=O)[C@@H](CC(C)C)NC)C(=O)N[C@@H](CC(N)=O)C(=O)N[C@H]5C(=O)N[C@H]3C(=O)N[C@H](C(=O)N[C@H](C(=O)O)c5cc(O)c(CN[C@H]6C(O)O[C@H](CO)[C@H](O)[C@@H]6O)c(O)c5-c5cc3ccc5O)[C@H](O)c3ccc(c(Cl)c3)O4)O[C@H](CO)[C@@H](O)[C@@H]2O)O[C@@H](C)[C@H]1O (stereo partly specified) | – | – | – | – | – | – | – | 0.03 (≈ 0.0168 µM) | 0.25 (≈ 0.14 µM) | 8 (≈ 4.49 µM) | 8 (≈ 4.49 µM) | 32 (≈ 18 µM) | 16 (≈ 8.99 µM) | 0.5 (≈ 0.281 µM) | 8 - 16
4 | CCCCCCCCCCNCCN[C@@]1(C)C[C@H](O[C@H]2[C@H](Oc3c4cc5cc3Oc3ccc(cc3Cl)[C@@H](O)[C@@H](NC(=O)[C@@H](CC(C)C)NC)C(=O)N[C@@H](CC(N)=O)C(=O)N[C@H]5C(=O)N[C@H]3C(=O)N[C@H](C(=O)N[C@H](C(=O)O)c5cc(O)c(CN[C@H]6C(O)O[C@H](CO)[C@H](O)[C@@H]6O)c(O)c5-c5cc3ccc5O)[C@H](O)c3ccc(c(Cl)c3)O4)O[C@H](CO)[C@@H](O)[C@@H]2O)O[C@@H](C)[C@H]1O (stereo partly specified) | – | – | – | – | – | – | – | 0.12 (≈ 0.0658 µM) | 0.5 (≈ 0.274 µM) | 16 (≈ 8.77 µM) | 8 (≈ 4.39 µM) | 8 (≈ 4.39 µM) | 8 (≈ 4.39 µM) | 1 (≈ 0.548 µM) | –
5 | CCCCCCCCCCNCCN[C@@]1(C)C[C@H](O[C@H]2[C@H](Oc3c4cc5cc3Oc3ccc(cc3Cl)[C@@H](O)[C@@H](NC(=O)[C@@H](CC(C)C)NC)C(=O)N[C@@H](CC(N)=O)C(=O)N[C@H]5C(=O)N[C@H]3C(=O)N[C@H](C(=O)N[C@H](C(=O)O)c5cc(O)c(CNCCCNC(=O)[C@H](O)[C@@H](O)[C@H](O)[C@H](O)CO)c(O)c5-c5cc3ccc5O)[C@H](O)c3ccc(c(Cl)c3)O4)O[C@H](CO)[C@@H](O)[C@@H]2O)O[C@@H](C)[C@H]1O | – | – | – | – | – | – | – | 0.5 (≈ 0.264 µM) | 1 (≈ 0.527 µM) | 2 (≈ 1.05 µM) | 4 (≈ 2.11 µM) | 2 (≈ 1.05 µM) | 0.12 (≈ 0.0633 µM) | 2 (≈ 1.05 µM) | –
6 | CN[C@H](CC(C)C)C(=O)N[C@H]1C(=O)N[C@@H](CC(N)=O)C(=O)N[C@H]2C(=O)N[C@H]3C(=O)N[C@H](C(=O)N[C@H](C(=O)O)c4cc(O)c(CNCCO)c(O)c4-c4cc3ccc4O)[C@H](O)c3ccc(c(Cl)c3)Oc3cc2cc(c3O[C@@H]2O[C@H](CO)[C@@H](O)[C@H](O)[C@H]2O[C@H]2C[C@](C)(NCc3ccc(OCc4cccc(-c5ccccc5)c4C)c(Cl)c3)[C@H](O)[C@H](C)O2)Oc2ccc(cc2Cl)[C@H]1O | – | – | – | – | – | – | – | 0.12 (≈ 0.0651 µM) | 0.5 (≈ 0.271 µM) | 1 (≈ 0.543 µM) | 0.5 (≈ 0.271 µM) | 2 (≈ 1.09 µM) | 1 (≈ 0.543 µM) | 1 (≈ 0.543 µM) | –
7 | CCCCCCCCCCNCCN[C@@]1(C)C[C@H](O[C@H]2[C@H](Oc3c4cc5cc3Oc3ccc(cc3Cl)[C@@H](O)[C@@H](NC(=O)[C@@H](CC(C)C)NC)C(=O)N[C@@H](CC(N)=O)C(=O)N[C@H]5C(=O)N[C@H]3C(=O)N[C@H](C(=O)N[C@H](C(=O)O)c5cc(O)c(CNCCO)c(O)c5-c5cc3ccc5O)[C@H](O)c3ccc(c(Cl)c3)O4)O[C@H](CO)[C@@H](O)[C@@H]2O)O[C@@H](C)[C@H]1O | – | – | – | – | – | – | – | 1 (≈ 0.586 µM) | 4 (≈ 2.35 µM) | 16 (≈ 9.38 µM) | 16 (≈ 9.38 µM) | 8 (≈ 4.69 µM) | 1 (≈ 0.586 µM) | 4 (≈ 2.35 µM) | –
8 | CCCCCCCCCCNCCN[C@@]1(C)C[C@H](O[C@H]2[C@H](Oc3c4cc5cc3Oc3ccc(cc3Cl)[C@@H](O)[C@@H](NC(=O)[C@@H](CC(C)C)NC)C(=O)N[C@@H](CC(N)=O)C(=O)N[C@H]5C(=O)N[C@H]3C(=O)N[C@H](C(=O)N[C@H](C(=O)O)c5cc(O)c(CN[C@H]6C(O)O[C@H](CO)[C@@H](O)[C@@H]6O)c(O)c5-c5cc3ccc5O)[C@H](O)c3ccc(c(Cl)c3)O4)O[C@H](CO)[C@@H](O)[C@@H]2O)O[C@@H](C)[C@H]1O (stereo partly specified) | – | – | – | – | – | – | – | 4 (≈ 2.19 µM) | 8 (≈ 4.39 µM) | 64 (≈ 35.1 µM) | 64 (≈ 35.1 µM) | 32 (≈ 17.5 µM) | 8 (≈ 4.39 µM) | 16 (≈ 8.77 µM) | –
9 | CN[C@H](CC(C)C)C(=O)N[C@H]1C(=O)N[C@@H](CC(N)=O)C(=O)N[C@H]2C(=O)N[C@H]3C(=O)N[C@H](C(=O)N[C@H](C(=O)NCCCN(C)C)c4cc(O)c(CNCCCNC(=O)[C@H](O)[C@@H](O)[C@H](O)[C@H](O)CO)c(O)c4-c4cc3ccc4O)[C@H](O)c3ccc(c(Cl)c3)Oc3cc2cc(c3O[C@@H]2O[C@H](CO)[C@@H](O)[C@H](O)[C@H]2O[C@H]2C[C@](C)(NCc3ccc(-c4ccc(Cl)cc4)cc3)[C@H](O)[C@H](C)O2)Oc2ccc(cc2Cl)[C@H]1O | – | – | – | – | – | – | – | 1 (≈ 0.5 µM) | 2 (≈ 1 µM) | 1 (≈ 0.5 µM) | 2 (≈ 1 µM) | 2 (≈ 1 µM) | 1 (≈ 0.5 µM) | 8 (≈ 4 µM) | –
10 | CN[C@H](CC(C)C)C(=O)N[C@H]1C(=O)N[C@@H](CC(N)=O)C(=O)N[C@H]2C(=O)N[C@H]3C(=O)N[C@H](C(=O)N[C@H](C(=O)O)c4cc(O)c(CNCCO[C@H]5O[C@H](CO)[C@@H](O)[C@H](O)[C@@H]5O)c(O)c4-c4cc3ccc4O)[C@H](O)c3ccc(c(Cl)c3)Oc3cc2cc(c3O[C@@H]2O[C@H](CO)[C@@H](O)[C@H](O)[C@H]2O[C@H]2C[C@](C)(NCc3ccc(-c4ccc(Cl)cc4)cc3)[C@H](O)[C@H](C)O2)Oc2ccc(cc2Cl)[C@H]1O | – | – | – | – | – | – | – | 2 (≈ 1.06 µM) | 4 (≈ 2.12 µM) | 0.5 (≈ 0.265 µM) | 1 (≈ 0.53 µM) | 2 (≈ 1.06 µM) | 0.12 (≈ 0.0637 µM) | 2 (≈ 1.06 µM) | –
